Published values gathered from unrelated publications.
Lines come from different studies, so protocols differ.
Read-out: cell growth or viability

Compound	cell line	test	conditions	quantity	result
Cc1cc(Nc2ccc(C(=O)N/N=C/c3cccc(Oc4ccccc4)c3)cc2)c2cccc(O)c2n1	Huh-7	MTT	20 µM	inhibition	61%
CCOCCOCCOCCNC(=S)NCCCC[C@H](NS(C)(=O)=O)C(=O)N[C@@H](C)C(=O)N[C@@H](CCCNC(=N)N)C(N)=O	HEK-293T	MTT	72 h	EC50	> 100 µM
Cc1cc(Nc2ccc(C(=O)N/N=C/c3nc4ccccc4[nH]3)cc2)c2cccc(O)c2n1	Huh-7	MTT	20 µM	inhibition	33%
COc1ccc(NC(=O)c2c(Nc3ccccc3)sc(C#N)c2NC(=O)CNc2ccc(C)cc2)cc1	HepG2	SRB	1 µM, 48 h	viability	75.9%
Cc1ccc(/C=N/NC(=O)c2ccc(Nc3cc(C)nc4c(O)cccc34)cc2)cc1	Huh-7	MTT	20 µM	inhibition	62.5%
COc1ccc(NC(=O)c2c(Nc3ccccc3)sc(C#N)c2NC(=O)CNc2ccc(Cl)cc2)cc1	HepG2	SRB	100 µM, 48 h	viability	30.1%
Cc1cc(Nc2ccc(C(=O)N/N=C/c3ccc(N(C)C)cc3)cc2)c2cccc(O)c2n1	Huh-7	MTT	20 µM	inhibition	69.9%
CCOC(=O)c1sc(NCc2ncccn2)nc1-c1ccccn1	Huh-7	–	–	CC50	> 40 µM
COc1cc(Nc2nccc(-c3cnn4nc(OC)ccc34)n2)cc(C(F)(F)F)c1	HEC-1B	ATP luminescence	–	IC50	> 3000 nM
CCOCc1sc(NCc2ncccn2)nc1-c1ccccn1	Huh-7	–	–	CC50	> 40 µM
Cc1cc(Nc2ccc(C(=O)N/N=C/c3ccnc(Cl)c3)cc2)c2cccc(O)c2n1	Huh-7	MTT	20 µM	inhibition	32.9%
COc1ccc(NC(=O)c2c(Nc3ccccc3)sc(C(=O)NN=Cc3ccc(OC)c(O)c3)c2NC(C)=O)cc1	HepG2	SRB	10 nM, 48 h	viability	82.6%
Cc1cc(Nc2ccc(C(=O)N/N=C/C3CCCCC3)cc2)c2cccc(O)c2n1	Huh-7	MTT	20 µM	inhibition	41.1%
COc1ccc(NC(=O)c2c(Nc3ccccc3)sc(C#N)c2NC(=O)CNc2ccc([N+](=O)[O-])cc2)cc1	HepG2	SRB	10 µM, 48 h	viability	54.1%
CO[C@]1(C(=O)N[C@@H](C)c2ccc(-n3cc(F)cn3)nc2)CC[C@H](c2nc(C)cc(Nc3cc(C)[nH]n3)n2)CC1	NCI-H292	ATP luminescence	72 h	GI50	> 10 µM
CC(=O)Oc1ccc(/C=N/NC(=O)c2ccc(Nc3cc(C)nc4c(O)cccc34)cc2)cc1	Huh-7	MTT	20 µM	inhibition	31.2%
Cc1c(NC(=O)c2ccc(C(C)(C)C)cc2)cccc1-c1cn(C)c(=O)c(Nc2ccc(C(=O)N3CCOCC3)cc2)n1	Ramos	–	48 h	GI50	> 10 µM
COc1ccc(NC(=O)c2c(Nc3ccccc3)sc(C#N)c2NC(=O)CNc2ccccc2[N+](=O)[O-])cc1	HepG2	SRB	1 nM, 48 h	viability	102%
C=CC(=O)Nc1cc(-n2c(=O)ccc3cnc4ccc(-c5ccc(NS(C)(=O)=O)cc5)cc4c32)ccc1C	Ramos	–	48 h	GI50	1.8 µM
COc1ccc(NC(=O)c2c(Nc3ccccc3)sc(C#N)c2NC(=O)CNc2ccc(Br)cc2)cc1	HepG2	SRB	1 µM, 48 h	viability	58.3%
COc1cc([C@@H]2c3cc4c(cc3[C@@H](O[C@@H]3O[C@@H]5CO[C@@H](C)O[C@H]5[C@H](O)[C@H]3O)[C@H]3COC(=O)[C@H]23)OCO4)cc(OC)c1O	CCD-18Co	MTS	24 h	IC50	48400 nM
CCCCCCCCCCCCNC(=S)NCCCC[C@H](NC(=O)OCc1ccccc1)C(=O)N[C@@H](C)C(=O)N[C@@H](CCCNC(=N)N)C(N)=O	HEK-293T	MTT	72 h	EC50	102 to 121 µM
CC(C)C[C@H](NC(=O)[C@H](Cc1ccccc1)NC(=O)c1cnccn1)B(O)O	HEC-1B	ATP luminescence	–	IC50	9.6 nM
COc1ccc(NC(=O)c2c(Nc3ccccc3)sc(C#N)c2NC(=O)CNc2ccccc2)cc1	HepG2	SRB	100 µM, 48 h	viability	95%
CCCCCCCCCCCCNC(=S)NCCCC[C@H](NS(C)(=O)=O)C(=O)N[C@H](C)C(=O)N[C@@H](CCCNC(=N)N)C(=O)N1CCOCC1	HEK-293T	MTT	72 h	EC50	> 100 µM
Cc1cc(Nc2ccc(C(=O)N/N=C/c3ccncc3)cc2)c2cccc(O)c2n1	Huh-7	MTT	20 µM	inhibition	76.9%
